From PMC11969896 (Virology Journal, 2025)
Values joined by “and” are separate entries in the source; they are usually repeats but may differ in a detail not shown here. Equal entries are not always repeated.

Legend:
HNV RdRp = biological target: T1, HNV RdRp (Norovirus Hu/GII.4/Sydney348/97O/AU, UniProt Q2N379); experiment: RdRp inhibition assay; type: biochemical, human norovirus (G II 0.4/Sydney/2006)
T1 sequence (Q2N379 1-510): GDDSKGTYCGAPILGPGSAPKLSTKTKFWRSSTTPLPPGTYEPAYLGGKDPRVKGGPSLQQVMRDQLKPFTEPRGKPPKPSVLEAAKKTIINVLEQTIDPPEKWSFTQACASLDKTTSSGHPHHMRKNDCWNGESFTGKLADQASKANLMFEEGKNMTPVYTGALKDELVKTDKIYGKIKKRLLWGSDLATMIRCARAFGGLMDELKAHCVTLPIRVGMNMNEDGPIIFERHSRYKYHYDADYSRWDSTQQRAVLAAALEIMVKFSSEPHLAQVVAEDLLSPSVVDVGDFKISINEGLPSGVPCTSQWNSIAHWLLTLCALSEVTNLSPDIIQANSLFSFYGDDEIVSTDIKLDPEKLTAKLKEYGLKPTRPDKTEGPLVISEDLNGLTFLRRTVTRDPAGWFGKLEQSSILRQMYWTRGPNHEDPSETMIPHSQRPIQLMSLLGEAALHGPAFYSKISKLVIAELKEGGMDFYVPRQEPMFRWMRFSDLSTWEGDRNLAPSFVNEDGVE
Summary of the method: (§1)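 MNV^CW3 RdRp (GST-tagged) or HNV GII.4 Sydney/2006 RdRp (His-tagged) expressed in E. coli BL21(DE3) and affinity-purified. Enzyme preincubated with compound 10 min at 30 °C in 10 mM PBS pH 7.5, 2.5 mM MnCl2, 5 mM DTT. Poly(C) and GTP then added (final 2.8 μM enzyme, 40 μg/mL poly(C), 25 μM GTP), 30 min at 30 °C. EDTA stop; dsRNA by PicoGreen (ex 480/em 520 nm); normalized to 0.5% DMSO vehicle.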

Cytotoxicity [1] = type: cell-based; conditions: mouse, BV2 cells
MNV^CW3 [2] = experiment: MNV plaque assay; type: cell-based, murine norovirus; conditions: BV2 cells, 97 μM, 24 h
Summary of the method: (§2)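 Infected cells harvested at 24 hpi and frozen at −80 °C. RAW264.7 monolayers seeded at 1.8 × 10^6 cells/well; 16 h later, tenfold serial lysate dilutions applied for 1 h with rocking. Overlay of MEM, 10% FBS, 2 mM L-glutamine, 10 mM HEPES and 1% methylcellulose, incubated 2 days. Plaques stained with 0.2% crystal violet in 20% ethanol.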

MNV^CW3 RdRp = biological target: T2, MNV^CW3 RdRp (Norovirus, UniProt Q80J95); experiment: RdRp inhibition assay; type: biochemical, murine norovirus
T2 sequence (Q80J95 1178-1687 limits assumed): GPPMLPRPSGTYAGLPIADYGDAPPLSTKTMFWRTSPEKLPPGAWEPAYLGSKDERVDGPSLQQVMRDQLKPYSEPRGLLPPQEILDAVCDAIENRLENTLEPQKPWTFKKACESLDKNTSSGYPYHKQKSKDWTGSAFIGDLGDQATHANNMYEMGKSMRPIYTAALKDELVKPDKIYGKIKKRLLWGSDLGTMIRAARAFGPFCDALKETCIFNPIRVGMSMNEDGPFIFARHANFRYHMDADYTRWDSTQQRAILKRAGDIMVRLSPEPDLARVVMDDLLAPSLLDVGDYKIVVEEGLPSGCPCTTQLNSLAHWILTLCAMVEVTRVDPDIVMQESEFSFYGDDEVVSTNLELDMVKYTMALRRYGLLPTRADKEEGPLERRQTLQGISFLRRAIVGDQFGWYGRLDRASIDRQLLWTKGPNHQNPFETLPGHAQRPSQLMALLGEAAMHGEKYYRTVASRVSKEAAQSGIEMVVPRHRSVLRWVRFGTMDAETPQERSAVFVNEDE
Summary of the method: as §1

MNV RdRp = biological target: T3, MNV RdRp (Norovirus, UniProt Q80J95); experiment: Size-exclusion chromatography of MNV RdRp with or without compound; set-up: species or system murine norovirus; conditions: 60 μM compound
T3 sequence (Q80J95 1178-1687 limits assumed): T2 sequence (Q80J95 1178-1687 limits assumed)
Summary of the method: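 Purified RdRp, with or without 60 μM compound, run on a Superose 6 10/300 GL gel-filtration column equilibrated in 20 mM Tris-HCl pH 8.0, 150 mM NaCl, at 0.4 mL/min.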

MNV^CW3 [3] = experiment: MNV viral genome copies quantification; type: cell-based, murine norovirus; conditions: RAW264.7 cells, 40 μg/mL, 24 h
MNV^CR6 = MNV^CR6 replication in cell culture; type: cell-based, murine norovirus; conditions: BV2 and RAW264.7 cells
MNV^CW3 [4] = experiment: MNV plaque assay; type: cell-based, murine norovirus; conditions: RAW264.7 cells, 40 μg/mL, 24 h
Summary of the method: as §2

MNV^CW3 [5] = experiment: MNV viral genome copies quantification; type: cell-based, murine norovirus; conditions: BV2 cells, 40 μg/mL (97 μM), 24 h treatment
MNV^CW3 [6] = experiment: Cell viability-based anti-MNV screening in MNV^CW3-infected BV2 cells; set-up: species or system murine norovirus; conditions: MNV^CW3 infection, 40 μg/mL compound, 24 h, DMSO control about 2.7%
Summary of the method: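 BV2 cells plated at 10,000/well 16–18 h before infection with MNV^CW3 at MOI 0.25 for 1 h. Medium then replaced with 40 μg/mL compound or DMSO vehicle. Viability read after 24 h as ATP level by luminescence kit. At least 3 biological repeats.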

Cytotoxicity [7] = type: cell-based; conditions: mouse, RAW264.7 cells
MNV^CW3 [8] = experiment: Cell viability of MNV^CW3-infected RAW264.7 cells; type: cell-based, murine norovirus; conditions: RAW264.7 cells after MNV^CW3 infection, 24 h

| SMILES | IC50 (HNV RdRp) | inhibition of HNV RdRp (HNV RdRp; same assay, normalized to DMSO vehicle control) | CC50 (Cytotoxicity [1]) | formation of MNV^CW3 plaques (viral titer) (MNV^CW3 [2]) | IC50 (MNV^CW3 RdRp) | inhibition of MNV^CW3 RdRp (MNV^CW3 RdRp; 35 μM RdRp in the reaction system, vs vehicle (0.5% DMSO), 4 μL of 100 μM compound (4 μM Co-29 final)) | main SEC peak formed by the protein when compound added (aggregation check) (MNV RdRp) | MNV^CW3 genome copy number (MNV^CW3 [3]) | cell viability after MNV^CR6 infection (MNV^CR6) | MNV^CR6 plaque numbers (MNV^CR6; 97 μM) | MNV^CR6 viral genome copies (MNV^CR6; 97 μM (40 μg/mL)) | MNV^CW3 viral titers (MNV^CW3 [4]) | decrease of MNV^CW3 RNA level vs DMSO vehicle control (MNV^CW3 [5]) | cell viability (ratio of live cells) (MNV^CW3 [6]) | CC50 (Cytotoxicity [7]) | concentration of maximum effectiveness (cell viability) (MNV^CW3 [8]) |
| --- | --- | --- | --- | --- | --- | --- | --- | --- | --- | --- | --- | --- | --- | --- | --- | --- |
| N#Cc1c(-c2ccccc2O)nc(SCC(=O)Nc2cc(F)cc(F)c2)[nH]c1=O [Co-29, 2-((5-cyano-4-(2-hydroxyphenyl)-6-oxo-1,6-dihydropyrimidin-2-yl)thio)-N-(3,5-difluorophenyl)acetamide] | 36.6 µM | more than 70% | ~52.2 µg/mL and ~126 µM | dramatically inhibited | 32 µM | > 75% | did not change | decreased | increased cell viability | decreased plaque numbers | low levels of viral genome copies | decreased | more than 2 Log10-fold | 36.9% | 105 µM | 40 µg/mL |
| C[C@@]1(O)[C@H](O)[C@@H](CO)O[C@H]1n1ccc(N)nc1=O [Compound 2CMC, 2′-C-methyl-cytidine, reference compound] |  |  |  |  |  |  |  | decreased |  |  |  | decreased |  |  |  |  |
